# A selection follows.
# PGC1a acetyl up: compounds raising PGC1a acetylation signal, primary screen, PGC1a modulator project, cell-based, U2OS, AlphaScreen, signal-increasing mode | overnight | activation, % at 15.6 µM | actives 0.21% (n = 350,000) | AID 651723, 2012;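 active = every replicate reaching activation of at least 50%, whatever the mean replicate activation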;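 also: hits raise the AlphaScreen acetylation signal above neutral controls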
#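 System – flag-PGC1a/GCN5 U2OS cells · Quantity – 7000 U2OS cells per well · Signal – AlphaScreen proximity luminescence, anti-acetyl-lysine antibody · Schedule – overnight compound treatment, 37 °C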
# Active calls of the source: *.
SMILES,PGC1a acetyl up
CN1CCN(c2ccc([N+](=O)[O-])cc2C(=O)Nc2ccccc2)CC1,-46
CCOC(=O)c1cnn(-c2ccccc2)c1-n1cccc1C(=O)C(=O)Nc1ccc(F)cc1,78*
CC(C)(C)OC(=O)NC(Cc1ccccc1)C(=O)NCCCC(=O)O (centres undefined),-43
C=C(C(=O)c1ccccc1)C(C(=C)C(=O)c1ccccc1)c1ccc(OC)cc1,160*
CC(=O)c1cccc(NC(=S)NC(=O)c2ccc(Br)cc2)c1,-41
CC(C)NC(=O)N(C)C[C@H]1Oc2c(NS(=O)(=O)c3cn(C)cn3)cccc2C(=O)N([C@@H](C)CO)C[C@@H]1C,-45
C#CCN(C[C@@H]1[C@@H](OC(=O)NCCCCCC)[C@@H](OC(=O)NCCCCCC)Cn2c(=O)ccc(=O)n21)S(=O)(=O)c1ccc(C)cc1,-92
CN1CCN(/N=C/c2ccc(OCc3ccccc3)cc2)CC1,-41
CC1CN(c2oc(-c3cccs3)nc2C#N)CC(C)O1 (centres undefined),-49
CCC(C)NC(=O)c1ccc2c(SCC(=O)O)c3c(nc2c1)CCCC3 (centres undefined),-41
CC(C)C#Cc1cnc2c(c1)C(=O)N([C@@H](C)CO)C[C@@H](C)[C@@H](CN(C)C(=O)c1ccccn1)O2,-44
C[n+]1cccc(CNC(=O)/C=N/O)c1,-51
CCC1(CC)Cc2ccccc2-c2nc(CN(C)C)[nH]c(=O)c21,53*
CC(C)c1ccc(NC(=O)CCNS(=O)(=O)c2cccc3nonc23)cc1,53*
Cc1c(C(=S)Nc2ccccc2)cnn1-c1ccc([N+](=O)[O-])cc1,71*
COc1ccc(-c2cn[nH]c2-c2ccc(O)cc2O)cc1,-42
CCCCOc1ccc(/C=C/C(=O)OCC(=O)c2c(N)n(C)c(=O)n(C)c2=O)cc1OCC,-47
O=Nc1c(-c2c(O)[nH]c3cc(Br)ccc23)[nH]c2ccccc12,258*
CCCCn1c(=O)[nH]c(=O)c2c1nc(-c1ccc(OCCC)c(OCC)c1)n2C,-53
COc1cccc(-n2c(Cc3cc(=O)[nH]c(=O)[nH]3)nnc2SCc2cccc(C(F)(F)F)c2)c1,-42
COC(=O)c1ccccc1N(C)S(=O)(=O)c1cc2c(cc1C)OCC(=O)N2,-44
CCN1CCN(C(=O)c2c(-c3c(F)cccc3Cl)noc2C)CC1,71*
O=C(Nc1cccc(C(F)(F)F)c1)c1sc(Cl)nc1C(F)(F)F,121*
O=C(Cc1ccc2c(c1)OCO2)NN=Cc1ccc([N+](=O)[O-])o1,137*
O=C(Nc1ccccc1N1CCOCC1)C1(c2ccc(Cl)cc2)CCC1,-41
SMILES,PGC1a acetyl up
Cc1ccccc1OCC(O)CNC1CCC(NCC(O)COc2ccccc2C)CC1 (centres undefined),88*
CC(C)CC#Cc1ccc2c(c1)O[C@H](CN(C)Cc1ccccc1)[C@H](C)CN([C@@H](C)CO)S2(=O)=O,-48
CCN(CC)S(=O)(=O)c1ccc(C(=O)Nc2cc(S(=O)(=O)N3CCOCC3)ccc2O)cc1,-46
O=C(OCc1nc(-c2ccccc2)oc1COC(=O)c1ccco1)c1ccco1,-44
CCCc1ccc(C(O)c2ncc(-c3cccc(F)c3)[nH]2)cc1 (centres undefined),-43
O=C(Nc1ccc(N2CCN(C(=O)c3ccccc3)CC2)cc1)c1ccc([N+](=O)[O-])o1,122*
CC(C)CCCCCCCCCCCCC(=O)NCC(=O)NC1C(O)C(O)C(Nc2ncnc3nc[nH]c23)OC1C(O)CO (centres undefined),-96
OCC1(Cc2ccc(F)cc2F)CCCN(Cc2ccc(Cl)cc2)C1 (centres undefined),-46
CC(C)CCCCCCCCCCCCC(=O)NCC(=O)NC1C(C)OC(Nc2ncnc3nc[nH]c23)C(O)C1O (centres undefined),-71
Cc1ccc(-c2ccc3c(c2)O[C@@H](CN(C)C(=O)C2CCCCC2)[C@H](C)CN([C@H](C)CO)S3(=O)=O)cc1,-42
O=C(OCn1ncc(Cl)c(Cl)c1=O)c1ccc(C(F)(F)F)cc1,154*
O=C(N/N=C\c1cccc([N+](=O)[O-])c1O)C1COc2ccccc2O1 (centres undefined),75*
Cc1cc(C)c(S(=O)(=O)Nc2ccccc2-c2ccccc2)c(C)c1,79*
Cc1cc(F)cc(-c2cc(C(=O)NCc3ccccc3)[nH]n2)c1,-41
O=C(N/N=C/c1ccc([N+](=O)[O-])o1)c1ccc(O)cc1,64*
CN(C)C(=O)C[C@@H]1CC[C@@H]2[C@H](COC[C@@H](O)CN2C(=O)C2CCOCC2)O1,-56
C#CC(=O)N(c1ccc(OC)cc1OC)C(C(=O)NC1CCCC1)c1cccs1 (centres undefined),-95
COc1ccc(C(=O)Sc2nncc3ccccc23)cc1,-42
C[C@@H]1CN([C@H](C)CO)C(=O)CCCn2cc(nn2)CO[C@@H]1CN(C)C(=O)Nc1cccc2ccccc12,-50
CCC(C)(CC(=O)O)CC(=O)Nc1cc(C(F)(F)F)cc(C(F)(F)F)c1 (centres undefined),-68
Cc1ccc(NC2=C(Cl)C(=O)c3ccccc3C2=O)cc1,-53
CC1CCCCN1C(=O)CN(C)S(=O)(=O)c1cccc2nsnc12 (centres undefined),-42
C[C@@H]1CCCCO[C@H](CN(C)Cc2ccc3c(c2)OCO3)[C@@H](C)CN([C@@H](C)CO)C(=O)c2cc(NC(=O)Nc3ccc(C(F)(F)F)cc3)ccc2O1,-53
COc1ccccc1CN1CCCC(C(=O)N(C)Cc2ccccc2)C1 (centres undefined),-45
O=C1/C(=C/c2ccc(N3CCOCC3)o2)SC(=Nc2ccccc2)N1CCc1c[nH]c2ccccc12,-62
SMILES,PGC1a acetyl up
O=C(CNC(=O)c1sc2ccccc2c1Cl)NCc1ccccc1,-52
CN(c1ncnc(N)c1[N+](=O)[O-])C1CCS(=O)(=O)C1 (centres undefined),-58
Cc1ccc(CNC(=O)C2CC(c3ccc([N+](=O)[O-])cc3)=NO2)cc1 (centres undefined),78*
COc1ccc(NC(=O)N[C@@H]2C=C[C@@H](CC(=O)NCc3ccccn3)O[C@@H]2CO)cc1,-48
c1ccc(CN2OCC3Cn4c(nc5ccccc54)C32)cc1 (centres undefined),-41
CSc1nc(SC)c2c3c(oc2n1)COC(C)(C)C3,58*
CC1(C)CC(=O)C(C=NCC(N)=O)=C(O)C1,-52
Cc1c(C(=O)Nc2ccc3c(c2)OCCO3)sc2nc(-c3ccccc3)cn12,62*
CC(NC(=O)Nc1cccnc1)(C(F)(F)F)C(F)(F)F,62*
COc1ccc(OC)c(NC(=O)C2C(C(=O)O)C3(Cl)C(Cl)=C(Cl)C2(Cl)C3(Cl)Cl)c1 (centres undefined),-42
CSc1nn(-c2ccc(C(=O)OC(C(=O)NC(N)=O)C(C)C)cc2)c(=S)s1 (centres undefined),-45
CC1CCCCC12NC(=O)N(CC(=O)NCc1ccc3c(c1)OCO3)C2=O (centres undefined),-46
C#CCN1[C@H](/C=C/C2CC2)[C@H](Cc2ccccc2)OC(=O)[C@@H]1[C@@H]1N[C@@H](C(=O)OC)C(C)(C)S1,-46
Cc1cccc(OC2(c3ccccc3)OC(=O)c3ccccc32)c1C (centres undefined),91*
C=CCn1c(SCC(=O)Nc2ccc(C(=O)O)cc2)nnc1-c1cccnc1,-40
Nc1nccc(-c2ccc(-n3cnc4ccccc43)cc2)n1,-44
COCCNC(=O)CN1CCC(NC(=O)C(C)(C)C)CC1,-45
O=C(N/N=C/C(Br)=C/c1ccccc1)c1cc(-c2ccco2)[nH]n1,143*
CNC[C@@H](CC1CCCCC1)NC[C@H](CC(C)C)NCCc1cccc(C(F)(F)F)c1,-88

# Screens deposited in PubChem by Broad Institute.
